Assay results from different studies.
Compare with care: the assays were run in different laboratories.
Effect on: cell growth or viability

`COC(=O)c1c(C)ncn1CC(c1c[nH]c2ccc(C)cc12)c1c[nH]c2ccc(C)cc12` gave an inhibition of 12.2% (HaCaT; MTS; 20 µM, 24 h).
With `CC(C)C[C@H](NC(=O)[C@H](Cc1ccccc1)NC(=O)c1cnccn1)B(O)O` the IC50 was 17 nM (HEC-1-A; ATP luminescence).
`Cc1cc(Nc2ncc(Cl)c(Nc3ccccc3S(=O)(=O)C(C)C)n2)c(OC(C)C)cc1C1CCNCC1` gave an inhibition of 73.4% (KARPAS-299; MTT; 0.55556 µg/mL, 72 h).
`Cc1cc(C)cc(COc2cc3c(cc2OCc2cc(C)cc(C)c2)C2CC(O)(Cc4cn(CCOCCOCCOCCNC(=O)CNc5cccc6c5C(=O)N(C5CCC(=O)NC5=O)C6=O)nn4)CC(C)N2CC3)c1` (stereo not shown) has an IC50 of 3210 nM (ASPC1; MTT).
For `COC(C)(C)CCC[C@](C)(O)[C@H]1CC[C@]2(C)[C@@H]1[C@H](O)C[C@@H]1[C@@]3(C)CC[C@H](O)C(C)(C)[C@@H]3CC[C@]12C`, the IC80 was 81700 nM (NCI-H358; MTT; 72 h).
With `COc1cc(Nc2nccc(-c3cnn4nc(OC)ccc34)n2)cc(C(F)(F)F)c1` the IC50 was greater than 3000 nM (HCC1569; ATP luminescence).
`COC(=O)c1c(C)ncn1CC(c1c[nH]c2ccccc12)c1c[nH]c2ccccc12` has an inhibition of 9.7% (HaCaT; MTS; 20 µM, 24 h).
With `COc1cc(-c2ccc(-c3ccc(C(=N)N)nc3)s2)cc(OC)c1OC` the GI50 was 4730 nM (SNB-19; SRB).
The inhibition of `COC(=O)c1c(C)ncn1CC(c1cn(C)c2ccccc12)c1cn(C)c2ccccc12` is reported as 12.6% (HaCaT; MTS; 20 µM, 24 h).
`CC(C)=CCC[C@](C)(O)[C@H]1CC[C@]2(C)[C@@H]1[C@H](O)C[C@@H]1[C@@]3(C)CC[C@H](O[C@@H]4O[C@H](CO)[C@@H](O)[C@H](O)[C@H]4O[C@@H]4O[C@H](CO)[C@@H](O)[C@H](O)[C@H]4O)C(C)(C)[C@@H]3CC[C@]12C` gave an IC80 of greater than 100000 nM (NCI-H358; MTT; 72 h).
For `Cc1cc(C)cc(COc2cc3c(cc2OCc2cc(C)cc(C)c2)[C@H]2C[C@](O)(Cc4cn(CCOCCOCCOCCNC(=O)[C@@H](CC(C)C)NC(=O)[C@@H](O)[C@H](N)Cc5ccccc5)nn4)C[C@H](C)N2CC3)c1`, the IC50 was 630 nM (ASPC1; MTT).
`CCc1ncn(CC(c2c[nH]c3ccc(C)cc23)c2c[nH]c3ccc(C)cc23)c1C(=O)OC` has an inhibition of 23% (HaCaT; MTS; 20 µM, 24 h).
`Cc1cc(C)cc(COc2cc3c(cc2OCc2cc(C)cc(C)c2)C2CC(O)(Cc4cn(CCCCCCNc5ccc6c(c5)C(=O)N(C5CCC(=O)NC5=O)C6=O)nn4)CC(C)N2CC3)c1` (stereo not shown) gave an IC50 of 1230 nM (ASPC1; MTT).
`COc1cccc(Oc2ccccc2NC(=O)CNC(=O)c2cccc3ccccc23)c1` has a GI50 of 617 nM (SNB-19; SRB; 48 h).
The IC50 of `Cc1cc(C)cc(COc2cc3c(cc2OCc2cc(C)cc(C)c2)[C@H]2C[C@](O)(Cc4cn(Cc5cccnc5)nn4)C[C@H](C)N2CC3)c1` is reported as 674 nM (ASPC1; MTT).
`COC(=O)c1c(C)ncn1CC(c1c[nH]c2cc(Br)ccc12)c1c[nH]c2cc(Br)ccc12` has an inhibition of 28.8% (HaCaT; MTS; 20 µM, 24 h).
The IC50 of `Cc1cc(C)cc(COc2cc3c(cc2OCc2cc(C)cc(C)c2)[C@H]2C[C@](O)(Cc4cn(Cc5ccc(Cl)c(Cl)c5)nn4)C[C@H](C)N2CC3)c1` is reported as 606 nM (ASPC1; MTT).
For `CN1C[C@H](C(=O)N[C@]2(C)O[C@@]3(O)[C@@H]4CCCN4C(=O)[C@H](Cc4ccccc4)N3C2=O)C[C@@H]2c3cccc4[nH]cc(c34)C[C@H]21`, the EC50 was 80000 nM (WI-38; MTT; 72 h).
The IC50 of `Cc1cc(C)cc(COc2cc3c(cc2OCc2cc(C)cc(C)c2)[C@H]2C[C@](O)(Cc4cn(-c5ccccc5)nn4)C[C@H](C)N2CC3)c1` is reported as 593 nM (ASPC1; MTT).
`C[C@@H](Oc1cc(-c2cnn(C3CCNCC3)c2)cnc1N)c1c(Cl)ccc(F)c1Cl` gave an inhibition of 27.5% (KARPAS-299; MTT; 0.008 µg/mL, 72 h).
`COc1ccc(-c2ccc(-c3ccc(C(=N)N)nc3)s2)cc1Cl` gave a GI50 of 1700 nM (SNB-19; SRB).
`Cc1cc(C)cc(COc2cc3c(cc2OCc2cc(C)cc(C)c2)C2CC(O)(Cc4cn(CCOCCOCCOCCNC(=O)CNc5ccc6c(c5)C(=O)N(C5CCC(=O)NC5=O)C6=O)nn4)CC(C)N2CC3)c1` (stereo not shown) gave an IC50 of greater than 5000 nM (ASPC1; MTT).
